From ChEMBL document CHEMBL4024783, “Alkylated Piperazines and Piperazine-Azole Hybrids as Antifungal Agents” (J Med Chem, 2018)
In brackets after ≈: the same amount, converted by molar mass.

Tests used:
Aspergillus nidulans = test: Antifungal activity against Aspergillus nidulans ATCC 38163 after 48 hrs by broth dilution method; assay type: functional; settings: Aspergillus nidulans, ATCC 38163, 48 h
How it was run: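 A. nidulans run per CLSI M38-A2. PDA spores were filtered through glass wool and counted by hemocytometer. Test range 0.03–31.3 µg/mL in MOPS-buffered RPMI 1640 (pH 7.0), final 5 × 10^5 CFU/mL.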

Candida albicans [1] = test: Antifungal activity against Candida albicans ATCC 10231 after 48 hrs by broth dilution method; assay type: functional; settings: ATCC 10231, 48 h
Candida albicans [2] = test: Antifungal activity against itraconazole and fluconazole resistant Candida albicans ATCC 90819 after 48 hrs by broth dilution method; assay type: functional; settings: Candida albicans, ATCC 90819, 48 h
How it was run: (§1)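 CLSI M27-A3 broth microdilution with minor modifications. Overnight YPD culture grown at 35 °C, 200 rpm, adjusted to OD600 0.12, diluted in RPMI 1640 buffered to pH 7.0 with 0.165 M MOPS to a final 1–2 × 10^3 CFU/mL. Test compounds at 0.015–31.3 µg/mL, 48 h at 35 °C, DMSO <1.25%. […] Triplicate.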

Nakaseomyces glabratus = test: Antifungal activity against Candida glabrata ATCC 2001 after 48 hrs by broth dilution method; assay type: functional, CBS 138; settings: Nakaseomyces glabratus, CBS 138, 48 h
Candida albicans [3] = test: Antifungal activity against Candida albicans ATCC 64124 after 48 hrs by broth dilution method; assay type: functional; settings: Candida albicans, ATCC 64124, 48 h; how it was run: as §1
Pichia kudriavzevii = test: Antifungal activity against Candida krusei ATCC 6258 after 48 hrs by broth dilution method; assay type: functional; settings: Pichia kudriavzevii, ATCC 6258, 48 h
How it was run: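 Yeasts tested per CLSI M27-A3 with minor changes. An overnight YPD culture (35 °C, 200 rpm) was adjusted to OD600 0.12 and diluted in MOPS-buffered RPMI 1640 (pH 7.0) to a final 1–2 × 10^3 CFU/mL. Compounds 0.015–31.3 µg/mL, DMSO <1.25%.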

Candida parapsilosis = test: Antifungal activity against Candida parapsilosis ATCC 22019 after 48 hrs by broth dilution method; assay type: functional; settings: Lodderomyces parapsilosis, ATCC 22019, 48 h
Aspergillus terreus = test: Antifungal activity against Aspergillus terreus ATCC MYA-3633 after 48 hrs by broth dilution method; assay type: functional; settings: Aspergillus terreus, ATCC MYA-3633, 48 h
How it was run: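 Molds tested per CLSI M38-A2. Spores were harvested from sporulating PDA cultures by filtering through glass wool and counted on a hemocytometer. Serial dilutions (0.03–31.3 µg/mL) were made in RPMI 1640 buffered to pH 7.0 with 0.165 M MOPS, final inoculum 5 × 10^5 CFU/mL.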

Candida albicans [4] = test: Antifungal activity against itraconazole and fluconazole resistant Candida albicans ATCC MYA-1003 after 48 hrs by broth dilution method; assay type: functional; settings: Candida albicans, ATCC MYA-1003, 48 h; how it was run: as §1
Candida albicans [5] = test: Antifungal activity against itraconazole and fluconazole resistant Candida albicans ATCC MYA-1237 after 48 hrs by broth dilution method; assay type: functional; settings: Candida albicans, ATCC MYA-1237, 48 h; how it was run: as §1
Aspergillus flavus = test: Antifungal activity against Aspergillus flavus ATCC MYA-3631 after 48 hrs by broth dilution method; assay type: functional; settings: ATCC MYA-3631, 48 h
Candida albicans [6] = test: Antifungal activity against itraconazole and fluconazole susceptible Candida albicans ATCC MYA-2876 after 48 hrs by broth dilution method; assay type: functional; settings: Candida albicans, ATCC MYA-2876, 48 h
Candida albicans [7] = test: Antifungal activity against itraconazole and fluconazole susceptible Candida albicans ATCC MYA-2310 after 48 hrs by broth dilution method; assay type: functional; settings: Candida albicans, ATCC MYA-2310, 48 h
[8] = Aqueous solubility of the compound; assay type: physicochemical; settings: buffer
[9] = Solubility of the compound in DMSO; assay type: physicochemical

With `CCCCCN1CCN(CC(O)(Cn2cncn2)c2ccc(F)cc2F)CC1` (centres undefined) the MIC (Aspergillus nidulans) was over 79.5 µM, the MIC (Candida albicans [1]) was over 79.5 µM and the MIC (Candida albicans [2]) was 79.5 µM (≈ 31.3 µg/mL). It also gave an MIC (Nakaseomyces glabratus) of over 79.5 µM, an MIC (Candida albicans [3]) of over 79.5 µM and an MIC (Pichia kudriavzevii) of over 79.5 µM. It also gave an MIC (Candida parapsilosis) of 39.6 µM (≈ 15.6 µg/mL), an MIC (Aspergillus terreus) of over 79.5 µM and an MIC (Candida albicans [4]) of over 79.5 µM. For the same compound, the MIC (Candida albicans [5]) was over 79.5 µM, the MIC (Aspergillus flavus) was over 79.5 µM and the MIC (Candida albicans [6]) was over 79.5 µM. It also gave an MIC (Candida albicans [7]) of over 79.5 µM.
In the case of `OC(CN1CCOCC1)(Cn1cncn1)c1ccc(F)cc1F` (centres undefined), the MIC (Aspergillus nidulans) is reported as 6 µM (≈ 1.95 µg/mL), the MIC (Candida albicans [1]) is reported as over 96.5 µM and the MIC (Candida albicans [2]) is reported as 12 to 96.5 µM (≈ 3.89 to 31.3 µg/mL). It also gave an MIC (Nakaseomyces glabratus) of 96.5 µM (≈ 31.3 µg/mL), an MIC (Candida albicans [3]) of over 96.5 µM and an MIC (Pichia kudriavzevii) of over 96.5 µM. For the same compound, the MIC (Candida parapsilosis) was over 96.5 µM, the MIC (Aspergillus terreus) was 48.1 µM (≈ 15.6 µg/mL) and the MIC (Candida albicans [4]) was 96.5 µM (≈ 31.3 µg/mL). It also gave an MIC (Candida albicans [5]) of over 96.5 µM, an MIC (Aspergillus flavus) of 24 µM (≈ 7.78 µg/mL) and an MIC (Candida albicans [6]) of over 96.5 µM. It also gave an MIC (Candida albicans [7]) of 24 to 96.5 µM (≈ 7.78 to 31.3 µg/mL).
For `CCCCCCCCCCCCCN1CCN(CC(O)(Cn2cncn2)c2ccc(F)cc2F)CC1` (centres undefined), the solubility [8] was “Soluble”, the MIC (Aspergillus nidulans) was 1.9 µM (≈ 0.961 µg/mL) and the MIC (Candida albicans [1]) was 3.9 µM (≈ 1.97 µg/mL). For the same compound, the MIC (Candida albicans [2]) was 3.9 µM (≈ 1.97 µg/mL), the MIC (Nakaseomyces glabratus) was 1.9 µM (≈ 0.961 µg/mL) and the MIC (Candida albicans [3]) was 15.4 µM (≈ 7.79 µg/mL). For the same compound, the MIC (Pichia kudriavzevii) was 1.9 µM (≈ 0.961 µg/mL), the MIC (Candida parapsilosis) was under 0.47 µM and the MIC (Aspergillus terreus) was 1.9 µM (≈ 0.961 µg/mL). The MIC (Candida albicans [4]) was 7.7 µM (≈ 3.89 µg/mL), the MIC (Candida albicans [5]) was 7.7 µM (≈ 3.89 µg/mL) and the solubility [9] was “Soluble”. For the same compound, the MIC (Aspergillus flavus) was 1.9 µM (≈ 0.961 µg/mL), the MIC (Candida albicans [6]) was 3.9 µM (≈ 1.97 µg/mL) and the MIC (Candida albicans [7]) was 7.7 µM (≈ 3.89 µg/mL).
With `Fc1ccc(C2(Cn3cncn3)CO2)c(F)c1` (centres undefined) the MIC (Aspergillus nidulans) was over 132 µM, the MIC (Candida albicans [1]) was over 132 µM and the MIC (Candida albicans [2]) was over 132 µM. It also gave an MIC (Nakaseomyces glabratus) of over 132 µM, an MIC (Candida albicans [3]) of over 132 µM and an MIC (Pichia kudriavzevii) of over 132 µM. For the same compound, the MIC (Candida parapsilosis) was over 132 µM, the MIC (Aspergillus terreus) was over 132 µM and the MIC (Candida albicans [4]) was over 132 µM. The MIC (Candida albicans [5]) was over 132 µM, the MIC (Aspergillus flavus) was over 132 µM and the MIC (Candida albicans [6]) was over 132 µM. For the same compound, the MIC (Candida albicans [7]) was over 132 µM.
Compound `CN1CCN(CC(O)(Cn2cncn2)c2ccc(F)cc2F)CC1` (centres undefined) has an MIC (Aspergillus nidulans) of 2.9 µM (≈ 0.978 µg/mL), an MIC (Candida albicans [1]) of 23.1 µM (≈ 7.79 µg/mL) and an MIC (Candida albicans [2]) of 92.8 µM (≈ 31.3 µg/mL). The MIC (Nakaseomyces glabratus) was 92.8 µM (≈ 31.3 µg/mL), the MIC (Candida albicans [3]) was 92.8 µM (≈ 31.3 µg/mL) and the MIC (Pichia kudriavzevii) was 46.2 µM (≈ 15.6 µg/mL). It also gave an MIC (Candida parapsilosis) of 2.9 µM (≈ 0.978 µg/mL), an MIC (Aspergillus terreus) of 92.8 µM (≈ 31.3 µg/mL) and an MIC (Candida albicans [4]) of 92.8 µM (≈ 31.3 µg/mL). For the same compound, the MIC (Candida albicans [5]) was 92.8 µM (≈ 31.3 µg/mL), the MIC (Aspergillus flavus) was 92.8 µM (≈ 31.3 µg/mL) and the MIC (Candida albicans [6]) was 23.1 µM (≈ 7.79 µg/mL). For the same compound, the MIC (Candida albicans [7]) was 23.1 µM (≈ 7.79 µg/mL).
In the case of `CCCCCCCCCCCCCCN1CCN(CC(O)(Cn2cncn2)c2ccc(F)cc2F)CC1` (centres undefined), the MIC (Aspergillus nidulans) is reported as 3.8 µM (≈ 1.97 µg/mL), the MIC (Candida albicans [1]) is reported as 3.8 µM (≈ 1.97 µg/mL) and the MIC (Candida albicans [2]) is reported as 3.8 µM (≈ 1.97 µg/mL). For the same compound, the MIC (Nakaseomyces glabratus) was over 60.2 µM, the MIC (Candida albicans [3]) was 60.2 µM (≈ 31.3 µg/mL) and the MIC (Pichia kudriavzevii) was 1.9 µM (≈ 0.987 µg/mL). It also gave an MIC (Candida parapsilosis) of over 60.2 µM, an MIC (Aspergillus terreus) of 1.9 µM (≈ 0.987 µg/mL) and an MIC (Candida albicans [4]) of 3.8 µM (≈ 1.97 µg/mL). The MIC (Candida albicans [5]) was 7.5 µM (≈ 3.9 µg/mL), the MIC (Aspergillus flavus) was 0.9 µM (≈ 0.468 µg/mL) and the MIC (Candida albicans [6]) was 15 µM (≈ 7.8 µg/mL). The MIC (Candida albicans [7]) was 7.5 µM (≈ 3.9 µg/mL).
In the case of `CCCCCCCCCCCN1CCN(CC(O)(Cn2cncn2)c2ccc(F)cc2F)CC1` (centres undefined), the MIC (Aspergillus nidulans) is reported as 4.1 µM (≈ 1.96 µg/mL), the MIC (Candida albicans [1]) is reported as 4.1 µM (≈ 1.96 µg/mL) and the MIC (Candida albicans [2]) is reported as 32.8 µM (≈ 15.7 µg/mL). It also gave an MIC (Nakaseomyces glabratus) of 8.2 µM (≈ 3.92 µg/mL), an MIC (Candida albicans [3]) of 32.8 µM (≈ 15.7 µg/mL) and an MIC (Pichia kudriavzevii) of 4.1 µM (≈ 1.96 µg/mL). For the same compound, the MIC (Candida parapsilosis) was 0.5 µM (≈ 0.239 µg/mL), the MIC (Aspergillus terreus) was 4.1 µM (≈ 1.96 µg/mL) and the MIC (Candida albicans [4]) was 32.8 µM (≈ 15.7 µg/mL). For the same compound, the MIC (Candida albicans [5]) was 32.8 µM (≈ 15.7 µg/mL), the MIC (Aspergillus flavus) was 4.1 µM (≈ 1.96 µg/mL) and the MIC (Candida albicans [6]) was 16.4 µM (≈ 7.83 µg/mL). For the same compound, the MIC (Candida albicans [7]) was 32.8 µM (≈ 15.7 µg/mL).
Work on `CCCCCCCCCCN1CCNCC1` yielded an MIC (Aspergillus nidulans) of 68.9 µM (≈ 15.6 µg/mL), an MIC (Candida albicans [1]) of 68.9 µM (≈ 15.6 µg/mL) and an MIC (Candida albicans [2]) of 68.9 µM (≈ 15.6 µg/mL). It also gave an MIC (Nakaseomyces glabratus) of 34.5 µM (≈ 7.81 µg/mL), an MIC (Candida albicans [3]) of 68.9 µM (≈ 15.6 µg/mL) and an MIC (Pichia kudriavzevii) of 34.5 µM (≈ 7.81 µg/mL). For the same compound, the MIC (Candida parapsilosis) was 68.9 µM (≈ 15.6 µg/mL), the MIC (Aspergillus terreus) was 68.9 µM (≈ 15.6 µg/mL) and the MIC (Candida albicans [4]) was 68.9 µM (≈ 15.6 µg/mL). For the same compound, the MIC (Candida albicans [5]) was 68.9 µM (≈ 15.6 µg/mL), the MIC (Aspergillus flavus) was 138 µM (≈ 31.3 µg/mL) and the MIC (Candida albicans [6]) was 68.9 µM (≈ 15.6 µg/mL). The MIC (Candida albicans [7]) was 68.9 µM (≈ 15.6 µg/mL).
Compound `CCCCCCCCCN1CCNCC1` has an MIC (Aspergillus nidulans) of over 147 µM, an MIC (Candida albicans [1]) of 147 µM (≈ 31.3 µg/mL) and an MIC (Candida albicans [2]) of 147 µM (≈ 31.3 µg/mL). For the same compound, the MIC (Nakaseomyces glabratus) was 147 µM (≈ 31.3 µg/mL), the MIC (Candida albicans [3]) was over 147 µM and the MIC (Pichia kudriavzevii) was 147 µM (≈ 31.3 µg/mL). For the same compound, the MIC (Candida parapsilosis) was over 147 µM, the MIC (Aspergillus terreus) was over 147 µM and the MIC (Candida albicans [4]) was over 147 µM. It also gave an MIC (Candida albicans [5]) of 147 µM (≈ 31.3 µg/mL), an MIC (Aspergillus flavus) of 147 µM (≈ 31.3 µg/mL) and an MIC (Candida albicans [6]) of over 147 µM. The MIC (Candida albicans [7]) was 147 µM (≈ 31.3 µg/mL).
